# Measurements gathered from unrelated publications.
# SP140: SP140 (Homo sapiens, UniProt Q13342)
# ANKK1: Ankyrin repeat and protein kinase domain-containing protein 1 (ANKK1, Homo sapiens, UniProt Q8NFD2)
SMILES,target,assay,test system,setting,endpoint,value
Oc1c(Br)cc(Oc2ccc(Br)cc2Br)cc1Br,"Sulfotransferase 1E1 (SULT1E1, Homo sapiens, UniProt P49888)","enzyme activity, substrate",,,Km,4.23 µM
CC(C)(C)c1nc2c(s1)c1nc(N)ncc1c1ccc(NS(=O)(=O)c3c(F)cccc3F)c(F)c12,"Cyclin-dependent kinase 1, with cyclin A2 (CDK1, Homo sapiens, UniProt P06493)","enzyme activity, inhibitor, radiometric",,1 µM,remaining activity,100%
Oc1ccc(-c2nc(-c3ccncc3)c(-c3ccc(F)cc3)[nH]2)cc1,SP140,"thermal stability, DSF",,10 µM,ΔTm,0.36 °C
CC(C)(O)[C@H]1CC[C@H](Nc2ccc3ncc(-c4cccc(C(F)(F)F)c4)n3n2)CC1,"Cyclin-dependent kinase 1, with cyclin E (CDK1, Homo sapiens, UniProt P06493)","enzyme activity, inhibitor",,1 µM,remaining activity,107%
Cc1ccc(C(=O)Nc2ccc(CN3CCN(C)CC3)c(C(F)(F)F)c2)cc1C#Cc1cnc2cccnn12,ANKK1,cell-free assay,,23.5 nM,remaining signal,56%
Cc1cc2c(cc1N1C(=O)c3cccc4c(Cl)ccc(c34)C1=O)n(C)c(=O)n2C,SP140,"thermal stability, DSF",,10 µM,ΔTm,-0.9 °C
CCCOc1ccc(OC)c(F)c1C(=O)c1ccc(C(=O)N[C@@H]2CNC[C@H]2NC(=O)c2ccc3[nH]ncc3c2)cc1,"Serine/threonine-protein kinase Sgk2 (SGK2, Homo sapiens, UniProt Q9HBY8)","enzyme activity, inhibitor",,0.5 µM,remaining activity,16%
CC(C)(C)c1nc(-c2cccc(NS(=O)(=O)c3c(F)cccc3F)c2F)c(-c2ccnc(N)n2)s1,"Cyclin-dependent kinase 1, with cyclin E1 (CDK1, Homo sapiens, UniProt P06493)","enzyme activity, inhibitor, radiometric",,1 µM,remaining activity,57%
Cc1ccc(S(=O)(=O)Nc2ccc(-n3nc(C(F)(F)F)cc3C(F)(F)F)cc2)cc1,"Calcium release-activated calcium channel protein 1 (Rattus norvegicus, UniProt Q5M848)","ion current, inhibitor, patch clamp",RBL-2H3,3 µM,remaining activity,60%
Cc1cnc(Nc2ccc(OCCN3CCCC3)cc2)nc1Nc1cccc(S(=O)(=O)NC(C)(C)C)c1,SP140,"thermal stability, DSF",,10 µM,ΔTm,-0.01 °C
Nc1ncnc2occ(-c3ccc(NC(=O)Nc4cc(C(F)(F)F)ccc4F)cc3)c12,ANKK1,cell-free assay,,20 µM,remaining signal,3.6%
OCc1cc(C(O)CNCCCCCCOCCCCc2ccccc2)ccc1O (stereo not drawn),"C-X-C chemokine receptor type 4 (CXCR4, Homo sapiens, UniProt P61073)","calcium signal, antagonist",U87.CD4.CXCR4,0.8 µM,inhibition,9%
